Reference: ChEMBL document CHEMBL2203239, “Discovery of novel 2-(3-(2-chlorophenyl)pyrazin-2-ylthio)-N-arylacetamides as potent HIV-1 inhibitors using a structure-based bioisosterism approach” (Bioorg Med Chem, 2012)

How the values were obtained:
[1] = system: Human immunodeficiency virus 1; assay: Antiviral activity against HIV1 3B infected in human MT4 cells assessed as inhibition of virus-induced cytopathic effect by MTT assay; type: functional, organism-based; settings: Human immunodeficiency virus 1, 3B
Outline: (§1)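 MT-4 cells, spun 5 min at 1000 rpm and resuspended at 6×10^5 cells/mL, infected with HIV-1(IIIB) or HIV-2(ROD) at 100–300 CCID50. Compounds added at start as serial fivefold dilutions, triplicate wells. Viability read by MTT at 540 and 690 nm five days post-infection, using the median OD of three wells. EC50 is the concentration giving 50% protection against virus-induced cytopathicity.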

[2] = system: Human immunodeficiency virus 2; assay: Antiviral activity against HIV2 ROD infected in human MT4 cells assessed as inhibition of virus-induced cytopathic effect by MTT assay; type: functional, organism-based; settings: Human immunodeficiency virus 2, ISOLATE ROD; outline: as §1
[3] = Cytotoxicity against HIV1 3B infected in human MT4 cells by MTT assay; type: cell-based; settings: MT4 cells infected with HIV1 3B
Outline: (§2)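 Cytotoxicity measured in parallel on mock-infected MT-4 cells (6×10^5 cells/mL) that received culture medium instead of virus. Serial fivefold compound dilutions were run in triplicate. MTT read-out after 5 days at 540 and 690 nm, using the median OD of three wells. CC50 is the concentration that reduces OD540 of the mock-infected control by 50%.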

[4] = Selectivity index, ratio of CC50 for HIV2 ROD infected in human MT4 cells to EC50 for HIV1 3B; type: toxicity, cell-based; settings: MT4 cells infected with HIV2 ROD, read-out: Ratio CC50/EC50
Outline: (§3)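 Selectivity index calculated as CC50/EC50. Both values come from the parallel 5-day MTT assays in MT-4 cells, with mock-infected and HIV-infected wells on the same plate.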

[5] = Cytotoxicity against HIV2 ROD infected in human MT4 cells by MTT assay; type: cell-based; settings: MT4 cells infected with HIV2 ROD; outline: as §2
[6] = Selectivity index, ratio of CC50 for HIV1 3B infected in human MT4 cells to EC50 for HIV1 3B; type: toxicity, cell-based; settings: MT4 cells infected with HIV1 3B, read-out: Ratio CC50/EC50; outline: as §3
[7] = target: Human immunodeficiency virus type 1 reverse transcriptase (Human immunodeficiency virus 1, UniProt Q72547); assay: Inhibition of HIV1 recombinant reverse transcriptase assessed as incorporation of biotin-dUTP into […] by colorimetric analysis
Outline: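 Highly purified recombinant HIV-1 RT, with […] as template primer on plate-linked nucleotides. Activity measured colorimetrically as incorporation of biotin-dUTP.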

[8] = system: Human immunodeficiency virus; assay: Antiviral activity against wild type HIV; type: functional, organism-based; settings: Human immunodeficiency virus 1
[9] = system: Human immunodeficiency virus; assay: Antiviral activity against HIV harboring reverse transcriptase K103N/Y181C mutant; type: functional, organism-based; settings: Human immunodeficiency virus 1
Outline: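 MT-4 cells (6×10^5 cells/mL) were infected with 100–300 CCID50 of virus, and mock-infected cells were run in parallel. Compounds were tested in serial fivefold dilutions in triplicate wells. After 5 days, viability was read by MTT reduction at 540 and 690 nm using the median OD of three wells. EC50 is the concentration giving 50% protection against virus-induced cytopathicity.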

| Compound | EC50 [1] | EC50 [2] | CC50 [3] | selectivity ratio [4] | CC50 [5] | selectivity ratio [6] | IC50 [7] | EC50 [8] | EC50 [9] |
| --- | --- | --- | --- | --- | --- | --- | --- | --- | --- |
| COC(=O)c1ccc(NC(=O)CSc2nccnc2-c2ccccc2Cl)c(Br)c1 | 3.7 µM | > 108 µM | 95 µM | < 1 | 108 µM | 25 | – | – | – |
| Cc1ccc(NC(=O)CSc2nccnc2-c2ccccc2Cl)c([N+](=O)[O-])c1 | 2.9 µM | > 148 µM | 54 µM | < 1 | 148 µM | 19 | – | – | – |
| O=C(CSc1nccnc1-c1ccccc1Cl)Nc1ccccc1Br | 4.2 µM | > 41 µM | 31 µM | < 1 | 41 µM | 7 | – | – | – |
| CCOC(=O)c1ccc(NC(=O)CSc2nccnc2-c2ccccc2Cl)c(Br)c1 | 9 µM | > 62 µM | 45 µM | < 1 | 62 µM | 5 | – | – | – |
| COC(=O)c1sccc1NC(=O)CSc1nccnc1-c1ccccc1Cl | > 68 µM | > 48 µM | 68 µM | < 1 | 48 µM | < 1 | – | – | – |
| O=C(CSc1nccnc1-c1ccccc1Cl)Nc1ccccc1[N+](=O)[O-] | 1.7 µM | > 55 µM | 39 µM | < 1 | 55 µM | 23 | 50 µM | – | – |
| O=C(CSc1nccnc1-c1ccccc1Cl)Nc1ccc(Cl)cc1Br | 5.1 µM | > 29 µM | 26 µM | < 1 | 29 µM | 5 | – | – | – |
| O=C(CSc1nccnc1-c1ccccc1Cl)Nc1ccccc1 | > 35 µM | > 33 µM | 35 µM | < 1 | 33 µM | < 1 | – | – | – |
| Cc1ccc2sc(NC(=O)CSc3nccnc3-c3ccccc3Cl)nc2c1 | > 32 µM | > 30 µM | 32 µM | < 1 | 30 µM | < 1 | – | – | – |
| CC(C)Nc1cccnc1N1CCN(C(=O)c2cc3cc(NS(C)(=O)=O)ccc3[nH]2)CC1 [DELAVIRDINE] | – | – | > 36 µM | – | > 36 µM | > 1100 | – | – | – |
| Cc1ccc(NC(=O)CSc2nccnc2-c2ccccc2Cl)c(Br)c1 | 4.3 µM | > 35 µM | 31 µM | < 1 | 35 µM | 9 | – | – | – |
| O=C1Nc2ccc(Cl)cc2[C@@](C#CC2CC2)(C(F)(F)F)O1 [EFAVIRENZ] | – | – | > 6.3 µM | – | > 6.3 µM | – | – | – | – |
| NS(=O)(=O)c1ccc(NC(=O)CSc2nnc(Br)n2-c2ccc(C3CC3)c3ccccc23)c(Cl)c1 | – | – | – | – | – | – | – | 0.14 µM | 0.23 µM |
| Cc1cn([C@H]2C[C@H](N=[N+]=[N-])[C@@H](CO)O2)c(=O)[nH]c1=O [ZIDOVUDINE] | 0.021 µM | – | 249 µM | 56900 | 249 µM | 12200 | – | – | – |
| O=C(CSc1nccnc1-c1ccccc1Cl)Nc1ccccc1F | 5.3 µM | > 91 µM | 48 µM | < 1 | 91 µM | 9 | – | – | – |
| Cc1ccnc2c1NC(=O)c1cccnc1N2C1CC1 [NEVIRAPINE] | – | – | > 15 µM | – | > 15 µM | – | – | – | – |
| O=C(CSc1nccnc1-c1ccccc1Cl)N1CCCc2ccccc21 | > 33 µM | > 34 µM | 33 µM | < 1 | 34 µM | < 1 | – | – | – |
| CC(=O)c1ccc(NC(=O)CSc2nccnc2-c2ccccc2Cl)c(Br)c1 | 2.5 µM | > 31 µM | 30 µM | < 1 | 31 µM | 12 | – | – | – |
| O=C(CSc1nccnc1-c1ccccc1Cl)Nc1ccccc1Cl | 4.6 µM | > 46 µM | 34 µM | < 1 | 46 µM | 7 | – | – | – |
| O=C(CSc1nccnc1-c1ccccc1Cl)Nc1cccnc1Cl | 2.3 µM | > 166 µM | 152 µM | < 1 | 166 µM | 64 | – | – | – |
| O=C(CSc1nccnc1-c1ccccc1Cl)N1CCc2ccccc2C1 | 4.1 µM | > 50 µM | 33 µM | < 1 | 50 µM | 8 | – | – | – |
| Nc1ccn([C@H]2CC[C@@H](CO)O2)c(=O)n1 [ZALCITABINE] | – | – | > 95 µM | > 74 | > 95 µM | > 93 | – | – | – |
| O=C(CSc1nccnc1-c1ccccc1Cl)Nc1ccc(Cl)cc1Cl | 5.2 µM | > 34 µM | 29 µM | < 1 | 34 µM | 6 | – | – | – |
